Measured values taken from article PMC4097008 (Molecular immunology, 2014).
Like-named read-outs stand apart in the source and are kept apart here.

Key:
Bla g 4 [1] = target: T1, Bla g 4 (Blattella germanica, UniProt P54962); test: isothermal titration calorimetry; format: binding
How it was run: (§1)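 Bla g 4 binding enthalpy was recorded by ITC at 25°C in 20 mM phosphate buffer, pH 8.0, with 100 μM protein and test amine titrant at 1 mM initial concentration. Supporting 1H-15N HSQC titrations used 0.2 mM 15N-labelled Bla g 4 (M9, 15N ammonium chloride) in 20 mM acetate, pH 4.5, 10% D2O, at 308 K and 800 MHz. Protein:ligand molar ratios were 1:0, 1:0.5, 1:1 and 1:2.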

Bla g 4 [2] = target: T1, Bla g 4; test: isothermal titration calorimetry; format: binding; remark: listed apart in the source
How it was run: as §1

T1 sequence (P54962 7-182): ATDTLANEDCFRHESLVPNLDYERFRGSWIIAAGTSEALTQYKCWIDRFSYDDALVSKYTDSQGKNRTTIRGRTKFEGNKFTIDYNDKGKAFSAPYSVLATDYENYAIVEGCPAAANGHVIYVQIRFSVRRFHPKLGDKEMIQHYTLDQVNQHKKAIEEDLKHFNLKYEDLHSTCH

Row | Compound | Kd (Bla g 4 [1]) | Kd (Bla g 4 [2])
1 | NC[C@H](O)c1ccc(O)cc1 [octopamine] | 185 nM | –
2 | NCCc1ccc(O)cc1 [tyramine] | – | 45 nM
